Reference: ChEMBL document CHEMBL4033712, “Synthesis and biological evaluation of new C-12(α/β)-(N-) sulfamoyl-phenylamino-14-deoxy-andrographolide derivatives as potent anti-cancer agents” (Bioorg Med Chem Lett, 2017)

Key:
Format in all cases: functional
SNB-19 = assay: Anticancer activity against human SNB19 cells assessed as cell growth at 10 uM after 48 hrs by sulforhodamine B assay relative to control; settings: SNB-19, 48 h, read-out: Activity
Summary of the method: (§1)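 Single-dose NCI-60 panel screen: compound added at 10 µM and the culture incubated 48 h. The end point was read by protein staining with sulforhodamine B. The value is percent growth of treated cells relative to untreated control cells, reported as a mean graph across the panel.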

HOP-92 = assay: Anticancer activity against human HOP92 cells assessed as cell growth at 10 uM after 48 hrs by sulforhodamine B assay relative to control; settings: HOP-92, 48 h, read-out: Activity; summary of the method: as §1
EKVX = assay: Growth inhibition of human EKVX cells incubated for 48 hrs by sulforhodamine B assay
Summary of the method: (§2)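 NCI-60 five-dose screen at 0.01, 0.1, 1, 10 and 100 µM, 48 h incubation, sulforhodamine B end point. GI50 (50% decrease in net growth), TGI (total growth inhibition) and LC50 (net 50% loss of initial cells) taken from log concentration versus % growth inhibition curves.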

SF-539 = assay: Anticancer activity against human SF539 cells assessed as cell growth at 10 uM after 48 hrs by sulforhodamine B assay relative to control; settings: SF-539, 48 h, read-out: Activity; summary of the method: as §1
RPMI-8226 = assay: Growth inhibition of human RPMI8226 cells incubated for 48 hrs by sulforhodamine B assay; settings: RPMI-8226, 48 h
Summary of the method: (§3)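 NCI 60 human tumour cell line panel, five-dose study at 0.01, 0.1, 1, 10 and 100 µM, 48 h incubation. Sulforhodamine B protein-binding dye end point. GI50 (50% decrease in net cell growth), TGI (total growth inhibition) and LC50 (net 50% loss of initial cells) read from log concentration versus % growth inhibition curves.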

M14 = assay: Growth inhibition of human M14 cells incubated for 48 hrs by sulforhodamine B assay; settings: M14, 48 h; summary of the method: as §2
UACC-257 = assay: Growth inhibition of human UACC257 cells incubated for 48 hrs by sulforhodamine B assay; settings: UACC-257, 48 h; summary of the method: as §3
NCI-H23 = assay: Growth inhibition of human NCI-H23 cells incubated for 48 hrs by sulforhodamine B assay; settings: NCI-H23, 48 h; summary of the method: as §2
SR = assay: Growth inhibition of human SR cells incubated for 48 hrs by sulforhodamine B assay; summary of the method: as §3
OVCAR-3 = assay: Growth inhibition of human OVCAR3 cells incubated for 48 hrs by sulforhodamine B assay; settings: OVCAR-3, 48 h; summary of the method: as §2
RXF 393 = assay: Growth inhibition of human RXF393 cells incubated for 48 hrs by sulforhodamine B assay; settings: RXF 393, 48 h; summary of the method: as §3
NCI-H460 = assay: Growth inhibition of human NCI-H460 cells incubated for 48 hrs by sulforhodamine B assay; settings: NCI-H460, 48 h; summary of the method: as §2
MOLT-4 = assay: Growth inhibition of human MOLT4 cells incubated for 48 hrs by sulforhodamine B assay; settings: MOLT-4, 48 h; summary of the method: as §2
UACC-62 = assay: Growth inhibition of human UACC62 cells incubated for 48 hrs by sulforhodamine B assay; settings: UACC-62, 48 h; summary of the method: as §3
UO-31 = assay: Growth inhibition of human UO31 cells incubated for 48 hrs by sulforhodamine B assay; settings: UO-31, 48 h; summary of the method: as §3
SK-MEL-5 = assay: Growth inhibition of human SK-MEL-5 cells incubated for 48 hrs by sulforhodamine B assay; settings: SK-MEL-5, 48 h; summary of the method: as §3
MDA-MB-435 = assay: Growth inhibition of human MDA-MB-435 cells incubated for 48 hrs by sulforhodamine B assay; settings: MDA-MB-435, 48 h; summary of the method: as §2
NCI-H226 = assay: Growth inhibition of human NCI-H226 cells incubated for 48 hrs by sulforhodamine B assay; settings: NCI-H226, 48 h; summary of the method: as §2
CAKI-1 = assay: Growth inhibition of human Caki1 cells incubated for 48 hrs by sulforhodamine B assay; settings: CAKI-1, 48 h; summary of the method: as §2
MCF7 = assay: Growth inhibition of human MCF7 cells incubated for 48 hrs by sulforhodamine B assay; settings: MCF7, 48 h; summary of the method: as §2
SK-OV-3 = assay: Growth inhibition of human SKOV3 cells incubated for 48 hrs by sulforhodamine B assay; settings: SK-OV-3, 48 h; summary of the method: as §3
SF-295 = assay: Growth inhibition of human SF295 cells incubated for 48 hrs by sulforhodamine B assay; settings: SF-295, 48 h; summary of the method: as §3
T47D = assay: Growth inhibition of human T47D cells incubated for 48 hrs by sulforhodamine B assay; summary of the method: as §3
HCT-15 = assay: Growth inhibition of human HCT15 cells incubated for 48 hrs by sulforhodamine B assay; settings: HCT-15, 48 h; summary of the method: as §2
U-251 = assay: Growth inhibition of human U251 cells incubated for 48 hrs by sulforhodamine B assay; settings: U-251, 48 h; summary of the method: as §3
HOP-62 = assay: Growth inhibition of human HOP62 cells incubated for 48 hrs by sulforhodamine B assay; settings: HOP-62, 48 h; summary of the method: as §2
OVCAR-8 = assay: Growth inhibition of human OVCAR8 cells incubated for 48 hrs by sulforhodamine B assay; settings: OVCAR-8, 48 h; summary of the method: as §2
NCI-H522 = assay: Growth inhibition of human NCI-H522 cells incubated for 48 hrs by sulforhodamine B assay; settings: NCI-H522, 48 h; summary of the method: as §2
[1] = read-out: LC50 (the source's name)

C=C1CC[C@@H]2[C@](C)(COC(C)=O)[C@H](OC(C)=O)CC[C@@]2(C)[C@H]1CC(Nc1ccc(S(=O)(=O)Nc2nc(C)cc(C)n2)cc1)C1=CCOC1=O (stereo partly specified)
growth at 10 µM (SNB-19): 100% | growth at 10 µM (HOP-92): 90.1%

C=C1CC[C@@H]2[C@](C)(COC(C)=O)[C@H](OC(C)=O)CC[C@@]2(C)[C@H]1CC(Nc1ccc(S(=O)(=O)Nc2cc(C)on2)cc1)C1=CCOC1=O (stereo partly specified)
GI50 (EKVX): 11 µM | TGI (EKVX): 25.9 µM | CC50 (EKVX; [1]): 60.8 µM | growth at 10 µM (SF-539): 6.3% | GI50 (RPMI-8226): 1.54 µM | TGI (RPMI-8226): 5.42 µM | CC50 (RPMI-8226; [1]): > 100 µM | GI50 (M14): 1.69 µM | TGI (M14): 4.17 µM | CC50 (M14; [1]): 10.8 µM | GI50 (UACC-257): 2.95 µM | TGI (UACC-257): 6.19 µM | CC50 (UACC-257; [1]): 18.7 µM | GI50 (NCI-H23): 2.31 µM | TGI (NCI-H23): 5.9 µM | CC50 (NCI-H23; [1]): 31.4 µM | GI50 (SR): 0.37 µM | TGI (SR): 3.36 µM | CC50 (SR; [1]): > 100 µM | GI50 (OVCAR-3): 1.66 µM | TGI (OVCAR-3): 3.09 µM | CC50 (OVCAR-3; [1]): 5.75 µM | GI50 (RXF 393): 2.05 µM | TGI (RXF 393): 3.84 µM | CC50 (RXF 393; [1]): 7.22 µM | GI50 (NCI-H460): 2.35 µM | TGI (NCI-H460): 5.7 µM | CC50 (NCI-H460; [1]): 27.7 µM | GI50 (MOLT-4): 2.12 µM | TGI (MOLT-4): 6.39 µM | CC50 (MOLT-4; [1]): > 100 µM | GI50 (UACC-62): 2.13 µM | TGI (UACC-62): 7.06 µM | CC50 (UACC-62; [1]): 30.5 µM | GI50 (UO-31): 1.69 µM | LC50 (concentration giving net 50% loss of initial cells) (UO-31): 7.33 µM | TGI (UO-31): 3.52 µM | GI50 (SK-MEL-5): 2.11 µM | TGI (SK-MEL-5): 4.65 µM | CC50 (SK-MEL-5; [1]): 11.7 µM | GI50 (MDA-MB-435): 1.74 µM | TGI (MDA-MB-435): 4.37 µM | CC50 (MDA-MB-435; [1]): 12.5 µM | GI50 (NCI-H226): 1.81 µM | TGI (NCI-H226): 3.85 µM | GI50 (CAKI-1): 4.14 µM | TGI (CAKI-1): 14.7 µM | CC50 (CAKI-1; [1]): 38.6 µM | GI50 (MCF7): 0.59 µM | TGI (MCF7): 2.76 µM | GI50 (SK-OV-3): 11 µM | TGI (SK-OV-3): 23.1 µM | CC50 (SK-OV-3; [1]): 48.6 µM | GI50 (SF-295): 8.13 µM | TGI (SF-295): 21 µM | CC50 (SF-295; [1]): 47.7 µM | GI50 (T47D): 2.8 µM | TGI (T47D): 7.37 µM | CC50 (T47D; [1]): > 100 µM | GI50 (HCT-15): 1.5 µM | TGI (HCT-15): 3.83 µM | CC50 (HCT-15; [1]): 9.74 µM | GI50 (U-251): 1.89 µM | TGI (U-251): 3.4 µM | CC50 (U-251; [1]): 6.12 µM | GI50 (HOP-62): 8.88 µM | TGI (HOP-62): 22.9 µM | CC50 (HOP-62; [1]): 56.9 µM | GI50 (OVCAR-8): 1.88 µM | TGI (OVCAR-8): 4.3 µM | CC50 (OVCAR-8; [1]): 9.83 µM | GI50 (NCI-H522): 1.04 µM | TGI (NCI-H522): 2.42 µM | CC50 (NCI-H522; [1]): 5.61 µM
